Measurements from ChEMBL document CHEMBL4190349, “Synthesis and 2D-QSAR studies of neolignan-based diaryl-tetrahydrofuran and -furan analogues with remarkable activity against Trypanosoma cruzi and assessment of the trypanothione reductase activity” (Eur J Med Chem, 2017).
Active and inactive are the calls of the source. The rule behind the calls is not given here.

How the values were obtained:
[1] = Cytotoxicity in C57BL/6 mouse spleen cells assessed as reduction in cell viability up to 250 uM incubated for 24 hrs by propidium iodide staining based flow cytometry
How it was run: (§1)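 Spleen cells from C57BL/6 mice, after red-cell lysis with Tris–NH4Cl, in RPMI with 5% FBS, seeded at 6.5×10^6/mL. Exposed 24 h at 37°C to 250 to 1.50 µM. Stained with 10 µg/mL propidium iodide and read by flow cytometry. 1% Tween 20 was the death control. Run in triplicate.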

[2] = test system: Trypanosoma cruzi; assay: Antitrypanosomal activity against Trypanosoma cruzi Tulahuen trypomastigotes expressing beta-galactosidase gene incubated for 4 days by beta-galactosidase mediated CPRG substrate hydrolysis assay; format: functional, organism-based; details: 96 h
How it was run: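 Tulahuen lacZ (β-galactosidase-expressing) cell-derived trypomastigotes, 5×10^5 per well, exposed 4 days at 37°C to serial concentrations 500 to 3.75 µM. Then PBS with 0.5% Triton X-100 and 100 µM CPRG was added, followed by 4 h at 37°C. Absorbance at 570 nm reflects viability. Run in duplicate. EC50 comes from dose-response curves.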

[3] = test system: Trypanosoma cruzi; assay: Antitrypanosomal activity against Trypanosoma cruzi Y trypomastigotes; format: functional, organism-based
How it was run: (§2)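 Y strain trypomastigotes plated at 1×10^6 parasites/mL and exposed to serial concentrations of 500 to 3.75 µM. After 24 h, parasites were removed and counted in a Neubauer chamber. EC50 comes from dose-response curves.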

[4] = test system: Trypanosoma cruzi; assay: Antitrypanosomal activity against Trypanosoma cruzi Tulahuen amastigotes expressing beta-galactosidase gene infected in LLC-MK2 cells incubated for 4 days after 4 hrs post infection by beta-galactosidase mediated CPRG substrate hydrolysis assay; format: functional, organism-based; details: in the assay text read “24 hrs post infection” for “4 hrs post infection”
How it was run: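 LLC-MK2 cells in phenol-red-free RPMI 1640 with 5% FBS, seeded at 2×10^4 cells/mL for 24 h. Infected with Tulahuen lacZ trypomastigotes (3:1 parasite:cell) at 37°C and washed at 4 h. Compounds (500 to 0.24 µM) added 24 h post-infection for 4 days at 37°C. After washing, Triton X-100/100 µM CPRG lysis, 4 h at 37°C, A570. Untreated infected wells were controls.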

[5] = biological target: Trypanothione reductase (Trypanosoma cruzi, UniProt P28593); assay: (§3) Inhibition of Trypanosoma cruzi trypanothione reductase expressed in Escherichia coli BL21 (DE3) pre-incubated for 30 mins using TS2 substrate in presence of NADPH by colorimetric microplate assay
Chain of Trypanothione reductase (P28593 whole entry): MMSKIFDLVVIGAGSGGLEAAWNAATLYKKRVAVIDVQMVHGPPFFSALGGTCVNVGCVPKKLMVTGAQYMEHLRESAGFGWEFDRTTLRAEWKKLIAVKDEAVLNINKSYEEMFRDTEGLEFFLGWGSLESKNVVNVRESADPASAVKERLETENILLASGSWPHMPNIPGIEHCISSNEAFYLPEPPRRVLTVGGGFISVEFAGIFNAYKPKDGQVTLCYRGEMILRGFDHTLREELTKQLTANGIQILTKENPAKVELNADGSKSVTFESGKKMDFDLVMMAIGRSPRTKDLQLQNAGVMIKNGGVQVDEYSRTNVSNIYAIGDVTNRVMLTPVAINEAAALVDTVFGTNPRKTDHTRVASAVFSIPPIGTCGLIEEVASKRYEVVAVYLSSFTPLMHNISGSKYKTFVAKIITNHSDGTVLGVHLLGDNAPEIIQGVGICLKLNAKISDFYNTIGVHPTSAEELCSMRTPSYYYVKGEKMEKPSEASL
How it was run: (§4)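 Recombinant T. cruzi TR expressed in E. coli BL21DE3 and affinity-purified. Assay: TcTR 5 m-unit, 40 mM HEPES pH 7.5, 0.15 mM NADPH, 1 mM EDTA, 1 µM TS2, compounds in DMSO (final 1% DMSO control). Pre-incubated 30 min at 27°C, then DTNB added, and A412 read every 5 min for 30 min.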

[6] = Cytotoxicity in C57BL/6 mouse spleen cells assessed as reduction in cell viability incubated for 24 hrs by propidium iodide staining based flow cytometry; how it was run: as §1
[7] = Selectivity index, ratio of CC50 for cytotoxicity in C57BL/6 spleen cells to EC50 for Antitrypanosomal activity against Trypanosoma cruzi Tulahuen trypomastigotes; format: toxicity, cell-based; details: C57BL/6, mouse, read-out: Ratio CC50/EC50
[8] = test system: Trypanosoma cruzi; assay: Growth inhibition of Trypanosoma cruzi amastigotes at 20 ug/ml; format: functional; details: read-out: GI
[9] = test system: Trypanosoma cruzi; assay: Antitrypanosomal activity against Trypanosoma cruzi Y trypomastigotes assessed as induction of parasite lysis; format: functional, organism-based; how it was run: as §2
[10] = biological target: Trypanothione reductase (Trypanosoma cruzi) (UniProt P28593); assay: as §3; how it was run: as §4
Chain of Trypanothione reductase (Trypanosoma cruzi) (P28593 whole entry, looked up): as the sequence (P28593 whole entry) above

[11] = test system: Trypanosoma cruzi; assay: Antitrypanosomal activity against Trypanosoma cruzi; format: functional, organism-based

| Compound | Activity [1] | EC50 [2] | IC50 [2] | other results |
| --- | --- | --- | --- | --- |
| COc1ccc(C(=O)CCC(=O)c2ccccc2)cc1 | Non-Toxic | 15.9 µM | 15.9 µM |  |
| COc1cc(OC)cc(C(=O)CCC(=O)c2ccccc2)c1 | Non-Toxic | 1.69 µM | 1.69 µM | EC50 [3]: 15.9 µM |
| COc1ccc(-c2ccc(-c3ccccc3)o2)c(OC)c1 | Non-Toxic | 1.12 µM | 1.12 µM | EC50 [3]: 35.9 µM; EC50 [4]: 19 µM; IC50 [5]: 17.7 µM |
| OC(CCC(O)c1ccccc1)c1ccccc1 (stereo unspecified) |  | 33.2 µM | 33.2 µM | CC50 at 24 h [6]: 166 µM; selectivity ratio [7]: 5 |
| COc1ccc(C(O)CCC(O)c2ccccc2)cc1OC (stereo unspecified) | Non-Toxic | 83.1 µM | 83.2 µM |  |
| COc1ccc(-c2ccc(-c3ccc(OC)c(OC)c3)o2)cc1OC |  |  |  | inhibition of growth at 20 µg/mL [8]: 65% |
| COc1cccc(C2CCC(c3ccccc3)O2)c1 (stereo unspecified) | Non-Toxic | 2.29 µM | 2.29 µM | EC50 [3]: 34.2 µM; EC50 [4]: 126 µM |
| COc1cc(OC)cc(C(O)CCC(O)c2ccccc2)c1 (stereo unspecified) | Non-Toxic | 67.6 µM | 67.6 µM |  |
| COc1ccc(C(=O)CCC(=O)c2ccccc2)cc1OC | Non-Toxic | 36 µM | 36 µM |  |
| COc1cc([C@@H]2O[C@@H](c3cc(OC)c(OC)c(OC)c3)[C@H](C)[C@H]2C)cc(OC)c1OC [GRANDISIN] |  | 28.6 µM |  | EC50 [9]: 3.7 µM |
| COc1cc(OC)cc(C(O)C#CC(O)c2ccccc2)c1 (stereo unspecified) |  | 4.98 µM | 4.98 µM | CC50 at 24 h [6]: 78.6 µM; selectivity ratio [7]: 15.8 |
| COc1cc(C(=O)CCC(=O)c2ccccc2)cc(OC)c1OC | Non-Toxic | 36.9 µM | 36.9 µM |  |
| COc1ccc(C(O)C#CC(O)c2ccccc2)cc1 (stereo unspecified) | Non-Toxic | 14 µM | 14 µM |  |
| COc1ccc(C(O)C#CC(O)c2ccccc2)cc1OC (stereo unspecified) | Non-Toxic | 8.98 µM | 8.97 µM |  |
| COc1ccc(C(=O)CCC(=O)c2ccccc2)c(OC)c1 | Non-Toxic | 7.79 µM | 7.8 µM | EC50 [3]: 1.76 µM |
| COc1cc(-c2ccc(-c3ccccc3)o2)cc(OC)c1OC | Non-Toxic | 29.1 µM | 29.1 µM |  |
| COc1cc(C2CCC(c3ccccc3)O2)cc(OC)c1OC (stereo unspecified) | Non-Toxic | 26.2 µM | 26.2 µM |  |
| COc1ccc(C(O)CCC(O)c2ccccc2)cc1 (stereo unspecified) | Non-Toxic | 68.1 µM | 68.1 µM |  |
| c1ccc(C2CCC(c3ccccc3)O2)cc1 (stereo unspecified) | Non-Toxic | 37.3 µM | 37.3 µM |  |
| COc1cccc(C(O)C#CC(O)c2ccccc2)c1 (stereo unspecified) | Non-Toxic | 39.1 µM | 39.1 µM |  |
| NS(=O)(=O)c1ccc(-c2ccco2)cc1 |  |  |  | inhibition of growth at 20 µg/mL [8]: 70% |

| Compound | Activity [1] | EC50 [2] | IC50 [2] | other results |
| --- | --- | --- | --- | --- |
| COc1cc(OC)cc(C2CCC(c3ccccc3)O2)c1 (stereo unspecified) | Non-Toxic | 12.1 µM | 12.1 µM |  |
| COc1ccc([C@H]2O[C@@H](c3ccc(OC)c(OC)c3)[C@H](C)[C@H]2C)cc1OC [VERAGUENSIN] |  | 2.67 µM |  | EC50 [9]: 2.3 µM |
| COc1ccc(C2CCC(c3ccccc3)O2)c(OC)c1 (stereo unspecified) | Non-Toxic | 0.75 µM | 0.75 µM | EC50 [3]: 1.05 µM; EC50 [4]: 19.8 µM |
| COc1ccc(C2CCC(c3ccccc3)O2)cc1 (stereo unspecified) | Non-Toxic | 9.07 µM | 9.08 µM |  |
| COc1cc(C(O)CCC(O)c2ccccc2)cc(OC)c1OC (stereo unspecified) |  | 77.5 µM | 77.4 µM | CC50 at 24 h [6]: 115 µM; selectivity ratio [7]: 1.5 |
| COc1ccc(C(O)C#CC(O)c2ccccc2)c(OC)c1 (stereo unspecified) | Non-Toxic | 37.9 µM | 37.8 µM |  |
| COc1ccc(C2CCC(c3ccccc3)O2)cc1OC (stereo unspecified) | Non-Toxic | 24.6 µM | 24.6 µM |  |
| O=C(Cn1ccnc1[N+](=O)[O-])NCc1ccccc1 [BENZNIDAZOLE] |  | 1.65 µM |  | EC50 [3]: 0.04 µM |
| COc1cc(C(O)C#CC(O)c2ccccc2)cc(OC)c1OC (stereo unspecified) | Non-Toxic | 4.88 µM | 4.88 µM | EC50 [3]: 97.1 µM |
| COc1cccc(C(O)CCC(O)c2ccccc2)c1 (stereo unspecified) | Non-Toxic | 193 µM | 193 µM |  |
| O=C(CCC(=O)c1ccccc1)c1ccccc1 |  | 199 µM | 199 µM | CC50 at 24 h [6]: 220 µM; selectivity ratio [7]: 1.1 |
| COc1cc(OC)cc(-c2ccc(-c3ccccc3)o2)c1 | Non-Toxic | 0.01 µM |  | EC50 [3]: 4.08 µM; EC50 [4]: 133 µM; inhibition [10]: inactive |
| COc1cccc(-c2ccc(-c3ccccc3)o2)c1 | Non-Toxic | 3.34 µM | 3.34 µM | EC50 [3]: 34.2 µM; EC50 [4]: 126 µM; IC50 [5]: 8.9 µM |
| COc1ccc(C(O)CCC(O)c2ccccc2)c(OC)c1 (stereo unspecified) |  | 19.9 µM | 19.9 µM | CC50 at 24 h [6]: 236 µM; selectivity ratio [7]: 11.9 |
| COc1ccc(-c2ccc(-c3ccccc3)o2)cc1OC | Non-Toxic | 1.34 µM | 1.34 µM | EC50 [3]: 32.6 µM; EC50 [4]: 126 µM; IC50 [5]: 19.2 µM |
| COc1cc([C@@H]2O[C@@H](c3cc(OC)c(OCc4ccccc4)c(OC)c3)C(CO)=C2C)cc(OC)c1OC |  |  |  | EC50 [11]: 1.5 µM |
| COc1cccc(C(=O)CCC(=O)c2ccccc2)c1 | Non-Toxic | 18.3 µM | 18.3 µM |  |
| OC(C#CC(O)c1ccccc1)c1ccccc1 (stereo unspecified) | Non-Toxic | 18.7 µM | 18.7 µM |  |
| COc1ccc(-c2ccc(-c3ccccc3)o2)cc1 | Non-Toxic | 4.75 µM | 4.75 µM | EC50 [3]: 19.2 µM; EC50 [4]: 127 µM; IC50 [5]: 7.4 µM |
| c1ccc(-c2ccc(-c3ccccc3)o2)cc1 |  | 21 µM | 21 µM | CC50 at 24 h [6]: 194 µM; selectivity ratio [7]: 9.2 |
